# Laboratory results: ChEMBL document CHEMBL3244429, “Antischistosomal effects of 5-(2,4,5-trichlorophenyl)hydantoin and related compounds” (J Med Chem, 1977)
# Activity calls are given as the source filed them. The rule behind the calls is not given here.
# Experiments:
# Schistosoma mansoni [1] = test: Antischistosomal activity against Schistosoma mansoni Puerto Rican infected mouse assessed as reduction in live schistosomes at 265 mg/kg/day, through diet for 14 days; assay type: functional; settings: 336 h
# How it was run: (§1)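 Mice carrying a Puerto Rican strain of S. mansoni received drug mixed into a powdered diet for 14 days, with dose expressed as mg/kg per day. The read-out was the reduction in live schistosomes in the infected mice.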
# Schistosoma mansoni [2] = test: Antischistosomal activity against Schistosoma mansoni Puerto Rican infected mouse assessed as infected mouse at 265 mg/kg/day, through diet for 14 days; assay type: functional; how it was run: as §1
# Schistosoma mansoni [3] = test: Antischistosomal activity against Schistosoma mansoni Puerto Rican infected mouse assessed as infected mouse at 332 mg/kg/day, through diet for 14 days; assay type: functional; how it was run: as §1
# Schistosoma mansoni [4] = test: Antischistosomal activity against Schistosoma mansoni Puerto Rican infected mouse assessed as reduction in live schistosomes at 332 mg/kg/day, through diet for 14 days; assay type: functional; settings: 336 h; how it was run: as §1
# Schistosoma mansoni [5] = test: Antischistosomal activity against Schistosoma mansoni Puerto Rican infected mouse assessed as reduction in live schistosomes at 347 mg/kg/day, through diet for 14 days; assay type: functional; settings: 336 h; how it was run: as §1
# Schistosoma mansoni [6] = test: Antischistosomal activity against Schistosoma mansoni Puerto Rican infected mouse assessed as infected mouse at 347 mg/kg/day, through diet for 14 days; assay type: functional; how it was run: as §1
# Schistosoma mansoni [7] = test: Antischistosomal activity against Schistosoma mansoni Puerto Rican infected mouse assessed as reduction in live schistosomes at 376 mg/kg/day, through diet for 14 days; assay type: functional; settings: 336 h; how it was run: as §1
# Schistosoma mansoni [8] = test: Antischistosomal activity against Schistosoma mansoni Puerto Rican infected mouse assessed as infected mouse at 376 mg/kg/day, through diet for 14 days; assay type: functional; how it was run: as §1
# Schistosoma mansoni [9] = test: Antischistosomal activity against Schistosoma mansoni Puerto Rican infected mouse assessed as infected mouse at 298 mg/kg/day, through diet for 14 days; assay type: functional; how it was run: as §1
# Schistosoma mansoni [10] = test: Antischistosomal activity against Schistosoma mansoni Puerto Rican infected mouse assessed as reduction in live schistosomes at 298 mg/kg/day, through diet for 14 days; assay type: functional; settings: 336 h; how it was run: as §1
# Schistosoma mansoni [11] = test: Antischistosomal activity against Schistosoma mansoni Puerto Rican infected mouse assessed as reduction in live schistosomes at 396 mg/kg/day, through diet for 14 days; assay type: functional; settings: 336 h; how it was run: as §1
# Schistosoma mansoni [12] = test: Antischistosomal activity against Schistosoma mansoni Puerto Rican infected mouse assessed as infected mouse at 396 mg/kg/day, through diet for 14 days; assay type: functional; how it was run: as §1
# Schistosoma mansoni [13] = test: Antischistosomal activity against Schistosoma mansoni infected rhesus monkey assessed as removal of all worms at 200 mg/kg/day, through gavage for 5 to 10 days; assay type: functional, organism-based
# How it was run: (§2)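 S. mansoni-infected rhesus monkeys were dosed daily by gavage. Assessment was by egg output over time (temporary suppression) and by the number of live and dead worms remaining in the treated animal.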
# Schistosoma mansoni [14] = test: Antischistosomal activity against Schistosoma mansoni infected rhesus monkey assessed as temporary egg suppression at 200 mg/kg/day, through gavage for 10 days; assay type: functional, organism-based; how it was run: as §2
# Schistosoma mansoni [15] = test: Antischistosomal activity against Schistosoma mansoni Puerto Rican infected mouse assessed as reduction in live schistosomes at 400 mg/kg/day, through gavage for 10 days; assay type: functional; settings: po, 240 h
# Schistosoma mansoni [16] = test: Antischistosomal activity against Schistosoma mansoni Puerto Rican infected mouse assessed as reduction in live schistosomes at 329 mg/kg/day, through diet for 14 days; assay type: functional; settings: 336 h; how it was run: as §1
# Schistosoma mansoni [17] = test: Antischistosomal activity against Schistosoma mansoni Puerto Rican infected mouse assessed as infected mouse at 329 mg/kg/day, through diet for 14 days; assay type: functional; how it was run: as §1
# Schistosoma mansoni [18] = test: Antischistosomal activity against Schistosoma mansoni Puerto Rican infected mouse assessed as infected mouse at 400 mg/kg/day, through gavage for 10 days; assay type: functional
# Schistosoma mansoni [19] = test: Antischistosomal activity against Schistosoma mansoni Puerto Rican infected mouse assessed as infected mouse at 297 mg/kg/day, through diet for 14 days; assay type: functional; how it was run: as §1
# Schistosoma mansoni [20] = test: Antischistosomal activity against Schistosoma mansoni Puerto Rican infected mouse assessed as reduction in live schistosomes at 297 mg/kg/day, through diet for 14 days; assay type: functional; settings: 336 h; how it was run: as §1
# Schistosoma mansoni [21] = test: Antischistosomal activity against Schistosoma mansoni Puerto Rican infected mouse assessed as infected mouse at 349 mg/kg/day, through diet for 14 days; assay type: functional; how it was run: as §1
# Schistosoma mansoni [22] = test: Antischistosomal activity against Schistosoma mansoni Puerto Rican infected mouse assessed as reduction in live schistosomes at 349 mg/kg/day, through diet for 14 days; assay type: functional; settings: 336 h; how it was run: as §1
# Schistosoma mansoni [23] = test: Antischistosomal activity against Schistosoma mansoni Puerto Rican infected mouse assessed as reduction in live schistosomes at 301 mg/kg/day, through diet for 14 days; assay type: functional; settings: 336 h; how it was run: as §1
# Schistosoma mansoni [24] = test: Antischistosomal activity against Schistosoma mansoni Puerto Rican infected mouse assessed as infected mouse at 301 mg/kg/day, through diet for 14 days; assay type: functional; how it was run: as §1
compound,measurement,setting,value
CN1C(=O)NC(c2cc(Cl)c(Cl)cc2Cl)C1=O (centres undefined),inhibition in vivo at 265 mg/kg/day,Schistosoma mansoni [1],83%
same,Activity,Schistosoma mansoni [2],33%
Cc1c(Cl)ccc(C2(C)NC(=O)NC2=O)c1Cl (centres undefined),Activity,Schistosoma mansoni [3],100%
same,inhibition in vivo at 332 mg/kg/day,Schistosoma mansoni [4],26%
O=C1NC(=O)C(c2c(Cl)cccc2Cl)N1 (centres undefined),inhibition in vivo at 347 mg/kg/day,Schistosoma mansoni [5],2%
same,Activity,Schistosoma mansoni [6],100%
CC1(c2ccc(Cl)c(Cl)c2)NC(=O)NC1=O (centres undefined),inhibition in vivo at 376 mg/kg/day,Schistosoma mansoni [7],38%
same,Activity,Schistosoma mansoni [8],100%
CC1(c2cccc([N+](=O)[O-])c2)NC(=O)NC1=O (centres undefined),Activity,Schistosoma mansoni [9],100%
same,inhibition in vivo at 298 mg/kg/day,Schistosoma mansoni [10],0%
CN1C(=O)NC(=O)C1c1cc(Cl)c(Cl)cc1Cl (centres undefined),inhibition in vivo at 396 mg/kg/day,Schistosoma mansoni [11],71%
same,Activity,Schistosoma mansoni [12],83%
O=C1NC(=O)C(c2cc(Cl)c(Cl)cc2Cl)N1 (centres undefined) [listing 1 of 2 here],inhibition,Schistosoma mansoni [13],Active
same,inhibition,Schistosoma mansoni [14],Dose-dependent effect
O=C1NC(=O)C(c2cc(Cl)c(Cl)cc2Cl)N1 (centres undefined) [listing 2 of 2 here],inhibition in vivo at 400 mg/kg/day,Schistosoma mansoni [15],0%
same,inhibition in vivo at 329 mg/kg/day,Schistosoma mansoni [16],80%
same,Activity,Schistosoma mansoni [17],67%
same,Activity,Schistosoma mansoni [18],100%
CC1(c2cc(Cl)c(Cl)cc2Cl)NC(=O)NC1=O (centres undefined),Activity,Schistosoma mansoni [19],66%
same,inhibition in vivo at 297 mg/kg/day,Schistosoma mansoni [20],90%
Cc1cc(Cl)c(Cl)cc1C1(C)NC(=O)NC1=O (centres undefined),Activity,Schistosoma mansoni [21],100%
same,inhibition in vivo at 349 mg/kg/day,Schistosoma mansoni [22],48%
CC1(c2ccc(Cl)cc2Cl)NC(=O)NC1=O (centres undefined),inhibition in vivo at 301 mg/kg/day,Schistosoma mansoni [23],8%
same,Activity,Schistosoma mansoni [24],100%
